The source made the active and inactive calls. No cut-off for these calls is given here.
Experiments:
[1] = AUCinfinity in mouse at 10 mg/kg, po; type: ADME, organism-based; design: dose 10 mg/kg, route oral, time infinity; details: in vivo
[2] = Cmax in mouse at 10 mg/kg, po; type: ADME, organism-based; design: dose 10 mg/kg, route oral; details: in vivo
BaF3 [3] = assay: Induction of apoptosis in mouse BA/F3 cells expressing NRAS-G12D mutant assessed as increase in cleaved PARP levels at 5 uM after 24 hrs by Western blot analysis; type: functional, cell-based
In short: (§1)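 Cells treated 24 h with indicated concentrations (1 µM; 5 µM also used in Ba/F3-NRAS-G12D); cleaved PARP, cleaved caspase 3, bcl-2 and MCL1 detected by western blot with actin as loading control.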

[4] = target: Vascular endothelial growth factor receptor 2 (Homo sapiens) (UniProt P35968); assay: Inhibition of human KDR at 1 uM relative to control
[5] = target: Ephrin type-B receptor 1 (Homo sapiens) (UniProt P54762); assay: Inhibition of human EphB1 at 1 uM relative to control
[6] = target: Epithelial discoidin domain-containing receptor 1 (Homo sapiens) (UniProt Q08345); assay: Inhibition of human DDR1 at 1 uM relative to control
Chain of Epithelial discoidin domain-containing receptor 1 (Homo sapiens) (Q08345 whole entry, the tested form may be a part): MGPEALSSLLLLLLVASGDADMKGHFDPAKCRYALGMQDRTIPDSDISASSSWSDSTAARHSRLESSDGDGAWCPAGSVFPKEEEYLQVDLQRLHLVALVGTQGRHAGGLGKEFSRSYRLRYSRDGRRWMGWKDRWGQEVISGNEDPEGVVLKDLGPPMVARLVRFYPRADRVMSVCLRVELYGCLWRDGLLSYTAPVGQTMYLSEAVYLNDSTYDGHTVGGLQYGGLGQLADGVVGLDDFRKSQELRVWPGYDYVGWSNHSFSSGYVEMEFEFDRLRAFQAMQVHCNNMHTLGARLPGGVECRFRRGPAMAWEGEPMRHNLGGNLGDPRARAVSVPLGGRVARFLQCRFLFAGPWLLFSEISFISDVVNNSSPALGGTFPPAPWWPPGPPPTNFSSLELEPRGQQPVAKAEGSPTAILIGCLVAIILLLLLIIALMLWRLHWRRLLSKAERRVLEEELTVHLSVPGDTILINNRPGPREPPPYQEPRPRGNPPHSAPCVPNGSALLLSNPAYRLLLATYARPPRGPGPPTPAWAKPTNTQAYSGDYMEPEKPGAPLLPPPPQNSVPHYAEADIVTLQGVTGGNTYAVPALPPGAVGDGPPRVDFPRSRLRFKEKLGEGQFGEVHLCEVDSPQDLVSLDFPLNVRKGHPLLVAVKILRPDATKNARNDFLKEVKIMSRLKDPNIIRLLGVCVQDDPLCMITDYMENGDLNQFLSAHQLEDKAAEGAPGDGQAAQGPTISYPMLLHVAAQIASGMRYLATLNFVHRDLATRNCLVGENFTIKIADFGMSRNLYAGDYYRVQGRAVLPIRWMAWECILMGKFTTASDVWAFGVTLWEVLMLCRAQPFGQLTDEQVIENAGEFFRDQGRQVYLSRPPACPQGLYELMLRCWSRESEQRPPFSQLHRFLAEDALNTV

[7] = target: Discoidin domain-containing receptor 2 (Homo sapiens) (UniProt Q16832); assay: Inhibition of human DDR2 at 1 uM relative to control
Chain of Discoidin domain-containing receptor 2 (Homo sapiens) (Q16832 whole entry, the tested form may be a part): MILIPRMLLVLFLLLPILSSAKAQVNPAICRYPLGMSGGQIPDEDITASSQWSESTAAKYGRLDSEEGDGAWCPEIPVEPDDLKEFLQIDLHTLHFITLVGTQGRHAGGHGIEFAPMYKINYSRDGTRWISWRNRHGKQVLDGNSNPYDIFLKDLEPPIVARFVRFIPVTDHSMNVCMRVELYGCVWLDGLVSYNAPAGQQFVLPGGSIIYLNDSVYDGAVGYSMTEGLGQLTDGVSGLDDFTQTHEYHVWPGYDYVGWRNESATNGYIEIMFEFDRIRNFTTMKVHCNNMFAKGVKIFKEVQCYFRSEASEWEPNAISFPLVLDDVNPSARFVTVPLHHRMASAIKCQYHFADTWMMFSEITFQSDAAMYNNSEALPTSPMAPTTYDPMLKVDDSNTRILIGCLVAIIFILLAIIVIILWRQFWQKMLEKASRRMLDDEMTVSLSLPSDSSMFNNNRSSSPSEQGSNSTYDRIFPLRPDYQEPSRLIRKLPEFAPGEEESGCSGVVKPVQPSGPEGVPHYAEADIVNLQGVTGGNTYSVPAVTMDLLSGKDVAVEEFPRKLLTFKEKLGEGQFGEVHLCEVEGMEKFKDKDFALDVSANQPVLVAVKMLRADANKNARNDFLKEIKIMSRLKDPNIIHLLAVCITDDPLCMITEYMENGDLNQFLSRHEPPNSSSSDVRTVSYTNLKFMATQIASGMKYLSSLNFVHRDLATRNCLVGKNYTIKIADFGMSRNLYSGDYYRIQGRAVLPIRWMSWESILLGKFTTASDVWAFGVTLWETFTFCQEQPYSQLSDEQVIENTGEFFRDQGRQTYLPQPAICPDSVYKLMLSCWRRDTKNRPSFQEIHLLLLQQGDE

[8] = target: Tyrosine-protein kinase ABL2 (Homo sapiens) (UniProt P42684); assay: Inhibition of human ABL2 at 1 uM relative to control
[9] = target: Mitogen-activated protein kinase 14 (Homo sapiens) (UniProt Q16539); assay: Inhibition of human p38alpha at 1 uM relative to control
[10] = target: Tyrosine-protein kinase Fgr (Homo sapiens) (UniProt P09769); assay: Inhibition of human FGR at 1 uM relative to control
[11] = target: Serine/threonine-protein kinase B-raf (Homo sapiens) (UniProt P15056); assay: Inhibition of human BRAF at 1 uM relative to control
Chain of Serine/threonine-protein kinase B-raf (Homo sapiens) (P15056 whole entry): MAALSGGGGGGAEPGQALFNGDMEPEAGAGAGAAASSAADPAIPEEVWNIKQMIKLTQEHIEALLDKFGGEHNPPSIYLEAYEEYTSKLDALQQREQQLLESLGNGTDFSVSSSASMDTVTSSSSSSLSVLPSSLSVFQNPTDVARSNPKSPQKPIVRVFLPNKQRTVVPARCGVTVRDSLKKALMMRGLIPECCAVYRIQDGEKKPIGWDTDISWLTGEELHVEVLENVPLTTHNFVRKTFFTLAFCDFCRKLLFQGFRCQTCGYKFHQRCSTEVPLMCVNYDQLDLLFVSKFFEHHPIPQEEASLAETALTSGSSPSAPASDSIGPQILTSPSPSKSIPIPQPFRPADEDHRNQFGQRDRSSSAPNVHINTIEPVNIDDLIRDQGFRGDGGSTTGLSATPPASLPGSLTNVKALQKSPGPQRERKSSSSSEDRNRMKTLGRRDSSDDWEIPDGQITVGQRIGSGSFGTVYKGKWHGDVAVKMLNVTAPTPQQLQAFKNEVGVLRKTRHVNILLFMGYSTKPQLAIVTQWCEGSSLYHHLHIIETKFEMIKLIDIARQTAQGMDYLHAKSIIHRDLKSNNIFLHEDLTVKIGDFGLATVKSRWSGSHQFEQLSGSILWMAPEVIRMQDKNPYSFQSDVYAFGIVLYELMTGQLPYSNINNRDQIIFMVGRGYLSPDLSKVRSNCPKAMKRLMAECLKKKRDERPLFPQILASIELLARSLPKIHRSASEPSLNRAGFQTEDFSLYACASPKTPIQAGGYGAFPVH

[12] = target: Macrophage colony-stimulating factor 1 receptor (Homo sapiens) (UniProt P07333); assay: Inhibition of human FMS at 1 uM relative to control
Chain of Macrophage colony-stimulating factor 1 receptor (Homo sapiens) (P07333 whole entry): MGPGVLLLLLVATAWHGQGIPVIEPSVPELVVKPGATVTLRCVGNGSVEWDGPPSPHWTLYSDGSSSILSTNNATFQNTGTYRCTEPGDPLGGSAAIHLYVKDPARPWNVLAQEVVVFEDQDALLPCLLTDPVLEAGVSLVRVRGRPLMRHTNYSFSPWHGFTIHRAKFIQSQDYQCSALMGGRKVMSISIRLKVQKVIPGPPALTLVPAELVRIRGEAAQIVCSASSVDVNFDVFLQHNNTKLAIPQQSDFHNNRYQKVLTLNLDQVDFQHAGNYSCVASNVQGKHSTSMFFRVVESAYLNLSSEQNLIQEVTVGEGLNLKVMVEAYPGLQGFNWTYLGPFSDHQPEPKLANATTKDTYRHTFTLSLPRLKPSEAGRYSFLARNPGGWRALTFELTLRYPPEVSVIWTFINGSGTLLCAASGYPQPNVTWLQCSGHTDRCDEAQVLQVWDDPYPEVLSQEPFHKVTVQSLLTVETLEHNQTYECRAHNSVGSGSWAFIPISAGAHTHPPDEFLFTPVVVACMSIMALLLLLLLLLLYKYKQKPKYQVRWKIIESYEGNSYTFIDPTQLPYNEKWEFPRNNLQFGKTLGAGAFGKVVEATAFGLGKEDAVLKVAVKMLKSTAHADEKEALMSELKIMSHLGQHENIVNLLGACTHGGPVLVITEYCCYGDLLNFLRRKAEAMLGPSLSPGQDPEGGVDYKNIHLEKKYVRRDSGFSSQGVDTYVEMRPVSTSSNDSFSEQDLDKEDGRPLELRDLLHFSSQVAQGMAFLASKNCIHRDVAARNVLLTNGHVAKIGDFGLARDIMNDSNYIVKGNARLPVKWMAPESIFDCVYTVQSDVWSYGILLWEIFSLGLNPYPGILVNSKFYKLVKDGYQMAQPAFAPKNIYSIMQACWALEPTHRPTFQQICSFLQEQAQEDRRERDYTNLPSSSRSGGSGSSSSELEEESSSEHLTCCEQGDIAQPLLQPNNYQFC

[13] = target: Tyrosine-protein kinase Yes (Homo sapiens) (UniProt P07947); assay: Inhibition of human YES at 1 uM relative to control
[14] = target: Platelet-derived growth factor receptor alpha (Homo sapiens) (UniProt P16234); assay: Inhibition of human PDGFRa at 1 uM relative to control
[15] = target: Tyrosine-protein kinase JAK1 (Homo sapiens) (UniProt P23458); assay: Inhibition of human JAK1 at 1 uM relative to control
[16] = target: Tyrosine-protein kinase JAK2 (Homo sapiens) (UniProt O60674); assay: Inhibition of human JAK2 at 1 uM relative to control
[17] = target: Fibroblast growth factor receptor 2 (Homo sapiens) (UniProt P21802); assay: Inhibition of human FGFR2 at 1 uM relative to control
[18] = target: Serine/threonine-protein kinase SIK1 (Homo sapiens) (UniProt P57059); assay: Inhibition of human SIK1 at 1 uM relative to control
Chain of Serine/threonine-protein kinase SIK1 (Homo sapiens) (P57059 whole entry): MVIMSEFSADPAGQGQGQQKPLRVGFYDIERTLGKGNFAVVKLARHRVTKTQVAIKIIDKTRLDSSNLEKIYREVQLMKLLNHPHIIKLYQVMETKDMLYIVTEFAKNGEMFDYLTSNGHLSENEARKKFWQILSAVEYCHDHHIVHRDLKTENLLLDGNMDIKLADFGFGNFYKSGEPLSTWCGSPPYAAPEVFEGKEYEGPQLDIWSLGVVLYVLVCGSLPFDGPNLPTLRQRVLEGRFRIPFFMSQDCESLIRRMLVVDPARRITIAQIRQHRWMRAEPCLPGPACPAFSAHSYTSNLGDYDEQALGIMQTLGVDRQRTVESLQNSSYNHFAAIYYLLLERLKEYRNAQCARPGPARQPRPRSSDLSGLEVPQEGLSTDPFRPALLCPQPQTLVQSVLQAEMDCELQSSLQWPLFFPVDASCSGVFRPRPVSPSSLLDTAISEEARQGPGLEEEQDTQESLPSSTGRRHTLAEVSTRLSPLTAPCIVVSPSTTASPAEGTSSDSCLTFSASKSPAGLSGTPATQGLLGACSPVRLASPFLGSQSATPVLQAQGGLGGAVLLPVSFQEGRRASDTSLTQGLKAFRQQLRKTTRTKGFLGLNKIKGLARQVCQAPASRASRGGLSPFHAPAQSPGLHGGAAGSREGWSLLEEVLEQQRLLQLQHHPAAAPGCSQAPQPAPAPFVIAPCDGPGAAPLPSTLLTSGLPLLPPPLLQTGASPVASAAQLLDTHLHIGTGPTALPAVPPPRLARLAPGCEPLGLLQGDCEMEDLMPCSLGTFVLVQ

[19] = target: Ephrin type-A receptor 1 (Homo sapiens) (UniProt P21709); assay: Inhibition of human EphA1 at 1 uM relative to control
BaF3 [20] = assay: Antileukemic activity against mouse BA/F3 cells harboring NRAS-G12D mutant/luciferase allografted in immunodeficient mouse at 15 mg/kg/day, po qd administered on day 6 post implantation measured on day 20 post implantation by bioluminescence imaging method; type: functional
In short: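 Immunodeficient mice injected via tail vein with Ba/F3-NRAS-G12D/Luc cells, dosed orally once daily (8 or 15 mg/kg/day) or vehicle for 3 weeks, n=4 per cohort; bioluminescence imaged every two days after luciferin 150 mg/kg, quantified by bio-photonic analysis.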

BaF3 [21] = assay: Antileukemic activity against mouse BA/F3 cells harboring NRAS-G12D mutant allografted in immunodeficient mouse assessed as median survival time at 25 mg/kg/day, po qd administered on day 6 post implantation (reference value: 23 days); type: functional
OCI-AML-3 = assay: Antileukemic activity against human OCI-AML3 cells harboring NRAS-Q61L mutant xenografted in immunodeficient po dosed mouse administered qd on day 21 post implantation measured on day 20 post dose; type: functional, organism-based
Mus musculus = assay: Toxicity in immunodeficient mouse allografted with mouse BA/F3 cells harboring NRAS-G12D mutant assessed as body weight loss at 15 to 25 mg/kg/day, po qd administered on day 6 post implantation; type: organism-based; details: in vivo
In short: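 Immunodeficient mice were given Ba/F3-NRAS-G12D/luciferase cells by tail-vein injection and then dosed orally once daily, with a vehicle-only cohort as control. Body weight was followed during treatment. The bioluminescence cohorts had n=4 and were treated for 3 weeks.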

[22] = target: Tyrosine-protein kinase Lyn (Homo sapiens) (UniProt P07948); details: 1 uM
Chain of Tyrosine-protein kinase Lyn (Homo sapiens) (P07948 2-512 limits assumed): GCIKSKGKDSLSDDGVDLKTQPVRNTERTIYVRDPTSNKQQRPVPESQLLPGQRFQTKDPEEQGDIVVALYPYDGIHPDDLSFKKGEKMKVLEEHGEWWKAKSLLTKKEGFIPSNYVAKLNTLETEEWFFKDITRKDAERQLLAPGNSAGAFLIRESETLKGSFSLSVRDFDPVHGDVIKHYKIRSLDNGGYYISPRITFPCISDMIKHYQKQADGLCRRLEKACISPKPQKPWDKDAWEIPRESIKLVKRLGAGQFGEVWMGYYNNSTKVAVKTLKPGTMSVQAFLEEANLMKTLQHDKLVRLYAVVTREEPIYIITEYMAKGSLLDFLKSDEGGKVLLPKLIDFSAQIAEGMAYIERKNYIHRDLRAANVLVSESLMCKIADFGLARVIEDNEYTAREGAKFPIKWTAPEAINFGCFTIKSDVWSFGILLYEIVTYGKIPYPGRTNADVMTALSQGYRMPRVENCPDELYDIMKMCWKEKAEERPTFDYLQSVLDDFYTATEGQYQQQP

[23] = target: T1, Mitogen-activated protein kinase kinase kinase kinase 2 (Homo sapiens) (UniProt Q12851); details: 1 uM
T1 sequence (whole entry): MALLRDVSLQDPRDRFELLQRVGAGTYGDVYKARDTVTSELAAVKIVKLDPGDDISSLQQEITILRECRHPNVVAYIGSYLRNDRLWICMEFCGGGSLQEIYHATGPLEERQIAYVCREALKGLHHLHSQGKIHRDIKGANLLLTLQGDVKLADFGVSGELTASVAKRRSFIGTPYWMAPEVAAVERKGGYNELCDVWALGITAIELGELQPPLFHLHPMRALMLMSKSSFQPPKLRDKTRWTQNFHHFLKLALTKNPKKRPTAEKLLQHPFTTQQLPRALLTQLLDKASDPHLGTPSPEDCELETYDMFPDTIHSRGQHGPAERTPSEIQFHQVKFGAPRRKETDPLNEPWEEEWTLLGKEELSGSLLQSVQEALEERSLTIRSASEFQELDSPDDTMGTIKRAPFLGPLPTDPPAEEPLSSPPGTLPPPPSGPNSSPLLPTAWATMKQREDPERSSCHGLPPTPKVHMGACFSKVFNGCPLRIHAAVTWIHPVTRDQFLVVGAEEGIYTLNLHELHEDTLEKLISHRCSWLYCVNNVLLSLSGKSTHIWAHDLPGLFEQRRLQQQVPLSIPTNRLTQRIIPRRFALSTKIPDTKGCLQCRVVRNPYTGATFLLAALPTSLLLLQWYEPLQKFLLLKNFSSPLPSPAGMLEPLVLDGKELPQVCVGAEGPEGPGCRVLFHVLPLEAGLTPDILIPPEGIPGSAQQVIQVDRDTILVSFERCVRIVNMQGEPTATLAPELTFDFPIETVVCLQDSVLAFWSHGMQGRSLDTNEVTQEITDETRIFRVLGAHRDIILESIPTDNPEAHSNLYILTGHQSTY

BaF3 [24] = assay: Induction of apoptosis in mouse BA/F3 cells expressing NRAS-G12D mutant assessed as increase in cleaved PARP levels at 1 uM after 24 hrs by Western blot analysis; type: functional, cell-based; in short: as §1
BaF3 [25] = assay: Induction of apoptosis in mouse BA/F3 cells expressing NRAS-G12D mutant assessed as decrease in bcl2 levels at 1 uM after 24 hrs by Western blot analysis; type: functional, cell-based; in short: as §1

## Cc1ccc(NC(=O)c2cccc(C(F)(F)F)c2)cc1N1Cc2cnc(N)nc2N(C)C1=O
[1]
  AUC(0-inf): 52500 ng·h/mL
[2]
  Cmax: 2410 ng/mL
BaF3 [3]
  Activity: Active
[4]
  inhibition: 96.4%
[5]
  inhibition: 96.9%
[6]
  inhibition: 97.8%
[7]
  inhibition: 98.1%
[8]
  inhibition: 98.3%
[9]
  inhibition: 98.9%
[10]
  inhibition: 99.1%
[11]
  inhibition: 99.1%
[12]
  inhibition: 99.1%
[13]
  inhibition: 99.7%
[14]
  inhibition: 95%
[15]
  inhibition: 94.9%
[16]
  inhibition: 94.4%
[17]
  inhibition: 93.5%
[18]
  inhibition: 91.6%
[19]
  inhibition: 90.7%
BaF3 [20]
  Activity: >50%
BaF3 [21]
  MSD: 35 days
OCI-AML-3
  Activity: Dose-dependent effect
Mus musculus
  Activity: Non-Toxic
[22]
  inhibition: 99.4%
[23]
  inhibition: 93.8%

## CC(=O)N1CCN(c2ccc(Nc3ncc4c(n3)N(C)C(=O)N(c3cc(NC(=O)c5cccc(C(F)(F)F)c5)ccc3C)C4)cn2)CC1
BaF3 [24]
  Activity: Active
BaF3 [25]
  Activity: Active

Source: ChEMBL document CHEMBL4196175, “First SAR Study for Overriding NRAS Mutant Driven Acute Myeloid Leukemia” (J Med Chem, 2018)
